Data taken from ChEMBL document CHEMBL1127454, “Differential inhibition of aminopeptidase A and aminopeptidase N by new beta-amino thiols” (J Med Chem, 1994).

biological target: Glutamyl aminopeptidase (Oryctolagus cuniculus); assay: Inhibition of aminopeptidase A (APA)

| Ki [µM] | SMILES |
| --- | --- |
| 0.14 | N[C@H](CS)CCC(=O)O |

biological target: T1, Aminopeptidase N (Sus scrofa, UniProt P15145); assay: Inhibitory potency was measured on aminopeptidase N (APN)
T1 sequence (P15145 whole entry): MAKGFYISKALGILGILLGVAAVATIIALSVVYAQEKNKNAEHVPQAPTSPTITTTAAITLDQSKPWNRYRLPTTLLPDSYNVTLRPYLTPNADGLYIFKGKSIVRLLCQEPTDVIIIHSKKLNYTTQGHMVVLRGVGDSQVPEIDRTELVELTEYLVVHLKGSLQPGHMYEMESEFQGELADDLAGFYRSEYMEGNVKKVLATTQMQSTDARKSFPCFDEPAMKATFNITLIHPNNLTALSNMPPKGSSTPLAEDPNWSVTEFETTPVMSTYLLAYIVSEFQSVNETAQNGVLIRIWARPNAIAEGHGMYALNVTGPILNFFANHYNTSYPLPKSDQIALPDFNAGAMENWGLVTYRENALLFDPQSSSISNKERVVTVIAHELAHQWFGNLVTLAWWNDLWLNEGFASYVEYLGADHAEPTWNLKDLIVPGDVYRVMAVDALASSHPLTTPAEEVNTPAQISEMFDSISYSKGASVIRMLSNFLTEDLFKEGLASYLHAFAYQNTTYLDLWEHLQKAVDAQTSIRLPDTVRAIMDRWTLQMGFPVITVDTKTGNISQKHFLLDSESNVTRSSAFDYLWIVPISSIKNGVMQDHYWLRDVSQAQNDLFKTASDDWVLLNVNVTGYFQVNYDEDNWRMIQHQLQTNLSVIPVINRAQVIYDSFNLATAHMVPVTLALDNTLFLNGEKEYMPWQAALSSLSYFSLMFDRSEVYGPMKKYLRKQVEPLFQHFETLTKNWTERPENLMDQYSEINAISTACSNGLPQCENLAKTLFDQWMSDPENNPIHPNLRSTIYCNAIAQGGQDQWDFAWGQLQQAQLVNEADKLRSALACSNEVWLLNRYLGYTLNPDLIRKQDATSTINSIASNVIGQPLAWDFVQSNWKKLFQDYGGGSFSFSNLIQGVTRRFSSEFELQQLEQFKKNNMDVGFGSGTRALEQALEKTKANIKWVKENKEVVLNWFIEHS
How it was run: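 APN preincubated 15 min at 25 °C with varied inhibitor levels in 50 mM Tris-HCl pH 7.4. […] Reaction run 15 min, stopped with HCl. Released [3H]Tyr separated on polystyrene beads and counted by liquid scintillation. Thiols dissolved with DTT (100 equiv). Ki derived from IC50 via Cheng-Prusoff, competitive inhibition assumed. Three experiments, triplicate.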

| SMILES | Ki [µM] |
| --- | --- |
| NC(CS)CCCCC(=O)O (centres undefined) | 0.28 |
| N[C@H](CS)CCCS | 0.032 |
| NC(CS)CCCP(=O)(O)O (centres undefined) | 3.7 |
| NC(CS)CC(C(=O)O)C(=O)O (centres undefined) | 4.5 |
| CC(C[C@H](N)CS)C(=O)O (some centres undefined) | 4 |
| CC(CC(N)CS)C(=O)O (centres undefined) | 2.8 |
| N[C@H](CS)CCCS(=O)(=O)O | 1.9 |
| NC(CS)CCP(=O)(O)O (centres undefined) | 12 |

The remaining lines, values ahead:

| Ki [µM] | SMILES |
| --- | --- |
| 25 | N[C@H](CS)CCS(=O)(=O)O |
| 15.5 | N[C@@H](CS)CCCC(=O)O |
| 0.6 | NC(CS)CCC(C(=O)O)C(=O)O (centres undefined) |
| 0.33 | N[C@H](CS)CCCC(=O)O |
| 0.037 | N[C@H](CS)CCCC(=O)NO |
